Columns and labels:
Mus musculus [1] = species: Mus musculus; test: Degradation rate constant in biological media of mouse brain homogenates.; type: ADME, organism-based
Method in brief: (§1)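 Tissues come from male ddY mice (20–30 g) and male Wistar rats (200–250 g). Liver and brain are homogenized at 0–5 °C to 40% in pH 7.4 isotonic phosphate buffer and spun at 2500g for 15 min; the supernatant is used. Plasma is also used. A 0.1 M acetonitrile stock gives 1 mM final. Incubation at 37 ± 0.2 °C; apparent rate constant in h⁻¹.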

Mus musculus [2] = species: Mus musculus; test: Degradation rate constant in biological media of mouse liver homogenates.; type: ADME, organism-based; method in brief: as §1
Rattus norvegicus [3] = species: Rattus norvegicus; test: Degradation rate constant in biological media of rat brain homogenates.; type: ADME, organism-based; method in brief: as §1
Rattus norvegicus [4] = species: Rattus norvegicus; test: Degradation rate constant in biological media of rat liver homogenates.; type: ADME, organism-based; method in brief: as §1
Rattus norvegicus [5] = species: Rattus norvegicus; test: Degradation rate constant in biological media of rat plasma homogenates.; type: ADME, organism-based; method in brief: as §1
[6] = Degradation rate constant in the buffer solution(pH 7.4) was studied as a measure of the stability of the compound.; type: physicochemical
Method in brief: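 A 0.1 M acetonitrile stock is added to preheated pH 7.4 phosphate buffer (0.1 M total, ionic strength 0.3 with NaCl) to 1 mM at 37 ± 0.2 °C. Aliquots are sampled over time. Pseudo-first-order fit gives the apparent rate constant in h⁻¹.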

[7] = Apparent partition coefficient between 1-octanol and pH 5.0 phosphate buffer (0.1 M) at 37 degrees Centigrade.; type: physicochemical; conditions: 1-octanol/phosphate buffer, read-out: LogD5.0
Method in brief: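 Final drug concentration 2 mM. The value is reported as the log of the apparent partition coefficient.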

Mus musculus [8] = species: Mus musculus; test: Latency to the onset of generalized clonic epileptic seizures by picrotoxin was measured and evaluated as a percent of the control in mice.; type: functional; parameters: concentration or dose not given beside the values
Method in brief: (§2)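 Male ddY mice (20–30 g) were given compound i.p. at 200 mg/kg as a suspension in pH 7.4 isotonic phosphate buffer with 1% CMC-Na, 15 min before s.c. picrotoxin 5 mg/kg. Dosing volume was 0.1 mL/10 g, and controls received vehicle. Latency to generalized clonic seizure and survival time were each expressed as % of control.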

Mus musculus [9] = species: Mus musculus; test: Latency to the protection against lethality by picrotoxin was measured and evaluated as a percent of the control in mice.; type: functional; parameters: concentration or dose not given beside the values; method in brief: as §2
Mus musculus [10] = species: Mus musculus; test: Survival ratio was calculated for determination of dose dependency.; type: functional
Method in brief: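 In male ddY mice (20–30 g), compound was given i.p. at varied doses as a suspension in pH 7.4 isotonic phosphate buffer with 1% CMC-Na, 15 min before s.c. picrotoxin 5 mg/kg. Dosing volume was 0.1 mL/10 g. Over 2 h of observation, the fraction of mice surviving was recorded at each dose to define dose dependency.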

Mus musculus [11] = test: Onset for sleeping time after administration in mice induced by sodium pentobarbital; type: functional
Method in brief: (§3)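 Male ddY mice (20–30 g) are dosed i.p. at 50 mg/kg as a suspension in pH 7.4 isotonic phosphate buffer with 1% CMC-Na (0.1 mL/10 g), 30 min before i.p. sodium pentobarbital (45 mg/kg). Loss of righting reflex and sleeping time are recorded per mouse. Mean ± SEM; Student's t test versus control.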

Mus musculus [12] = test: Sleeping time in mice after administration in mice induced by sodium pentobarbital; type: functional; method in brief: as §3
Mus musculus [13] = species: Mus musculus; test: Compounds were evaluated for the effect on electroconvulsive-shock-induced disruption (ECS) of the memory of passive avoidance response (anti-amnesic activity) in mice and expressed as latency.; type: functional
Method in brief: (§4)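 Male ddY mice (20–25 g) are dosed i.p. at 200 mg/kg as a suspension in pH 7.4 isotonic phosphate buffer with 1% CMC-Na (0.1 mL/10 g), 60 min before training. A two-compartment step-through box is used: lighted compartment, darkened compartment with grid floor, 30 V foot shock. Memory is disrupted by electroconvulsive shock. Mean ± SEM; Student's t test versus the ECS group.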

Mus musculus [14] = species: Mus musculus; test: Compounds were evaluated for the effect on electroconvulsive-shock-induced disruption (ECS) of the memory of passive avoidance response (antiamnesic activity) in mice and expressed as learning time.; type: functional; method in brief: as §4
Mus musculus [15] = species: Mus musculus; test: Compounds were evaluated for the effect on electroconvulsive-shock-induced disruption (ECS) of the memory of passive avoidance response (antiamnesic activity) in mice and expressed as latency.; type: functional; method in brief: as §4
[16] = Solubility in pH 5.0 phosphate buffer (0.1 M) at 37 degrees Centigrade; Miscible; type: physicochemical

Row | SMILES | Degradation rate constant (Mus musculus [1]) [h⁻¹] | Degradation rate constant (Mus musculus [2]) [h⁻¹] | Degradation rate constant (Rattus norvegicus [3]) [h⁻¹] | Degradation rate constant (Rattus norvegicus [4]) [h⁻¹] | Degradation rate constant (Rattus norvegicus [5]) [h⁻¹] | Degradation rate constant [6] [h⁻¹] | logD [7] | Latency to clonic seizure onset (% of control) (Mus musculus [8]) [%] | Survival time (Mus musculus [9]) [%] | Survival ratio (Mus musculus [10]) | Onset for sleep (Mus musculus [11]) [min] | Sleeping time (Mus musculus [12]) [min] | Latency (Mus musculus [13]) [s] | Learning time (Mus musculus [14]) [s] | Latency (Mus musculus [15]) [s] | Saq [16] | Onset for sleep, min (Mus musculus [11])
1 | CCCCCCCCCC(=O)N1CCCC1=O | 0.326 | 2.53 | 0.381 | 2.87 | 0.025 | 0.008 | 4.33 | 302 | 364 | 50 |  |  |  |  |  |  | 
2 | NCCCC(=O)O [GAMMA-AMINOBUTYRIC ACID] |  |  |  |  |  |  | -3.33 | 115 | 112 |  | 10.1 | 25.7 |  |  |  |  | 
3 | CCCCCCC(=O)N1CCCC1=O | 0.086 | 11.9 | 0.075 | 14.6 | 0.056 | 0.012 | 3.04 | 124 | 116 | 0 | 7.9 | 61.8 | 240.6 | 20.4 |  |  | 
4 | CC(C)(C)C(=O)N1CCCC1=O |  |  |  |  |  |  |  | 101 | 120 | 0 |  |  |  |  |  |  | 
5 | O=C1CCCN1C(=O)Cc1ccccc1 |  |  |  |  |  |  |  | 106 | 281 | 33 |  |  |  |  |  |  | 
6 | CCCCC(=O)N1CCCC1=O |  |  |  |  |  |  |  | 78 | 107 | 0 |  |  |  |  |  |  | 
7 | CCCCCCCCCCCC(=O)N1CCCC1=O | 0.155 | 0.789 | 0.233 | 1.23 | 0.016 | 0.007 | 5.05 | 129 | 494 | 80 | 9.6 | 47.4 |  | 19.4 | 278.8 |  | 
8 | CCC1(C)CC(=O)NC1=O (stereo unspecified) [ETHOSUXIMIDE] |  |  |  |  |  |  |  | 792 | 577 | 100 |  |  |  |  |  |  | 
9 | CCC(=O)N1CCCC1=O |  |  |  |  |  |  |  | 104 | 112 | 0 |  |  |  |  |  |  | 
10 | CCCC(=O)N1CCCC1=O | 0.016 | 1.35 | 0.016 | 3.11 | 0.054 | 0.006 | 1.18 | 92 | 142 | 0 | 7.2 | 92 |  |  |  |  | 
11 | CC(=O)N1CCCC1=O | 0.01 | 0.221 | 0.014 | 0.097 | 0.028 | 0.015 | -0.05 | 97 | 144 | 0 | 6.9 | 38.2 |  | 15.3 | 101.7 | Miscible | 
12 | O=C1CCCN1C(=O)c1ccccc1 |  |  |  |  |  |  |  | 114 | 93 | 0 |  |  |  |  |  |  | 
13 | CCCC(CCC)C(=O)O [VALPROIC ACID] |  |  |  |  |  |  |  | 171 | 472 | 63 |  | 36.4 |  |  |  |  | 10
14 | O=C1CCCN1 [2-PYRROLIDONE] | 0.002 | 0.034 | 0.016 | 0.03 | 0.018 | < 0.0001 |  | 107 | 102 | 0 | 10.2 | 24.8 |  |  |  | Miscible | 
15 | CCCCCCCCCCCC(=O)NCCCC(=O)O |  |  |  |  |  |  |  | 493 | 388 | 60 |  |  |  |  |  |  | 
16 | O=C(O)CCC(=O)N1CCCC1=O |  |  |  |  |  |  |  | 113 | 93 | 0 |  |  |  |  |  |  | 
